Measured values as given in ChEMBL document CHEMBL1135925, “Exploration of the pharmacophore of 3-alkyl-5-arylimidazolidinediones as new CB(1) cannabinoid receptor ligands and potential antagonists: synthesis, lipophilicity, affinity, and molecular modeling” (J Med Chem, 2002).

Tests used:
[1] = Capacity factor (log Kw) was measured; assay type: ADME; settings: RP-HPLC, methanol/phosphate buffer pH 7.4, extrapolated to 0% methanol
Procedure, shortened: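 RP-HPLC on a C18 column (250 mm × 4.6 mm, 5 μm particles), UV detection at 250 nm. Four mobile phases of methanol/0.1 M phosphate buffer pH 7.4 (90:10, 80:20, 75:25, 70:30 v/v). k' = (tr − t0)/t0, with t0 the column dead time. Calibrated against reference solutes of known log P (0.64–3.30), and log kw indices correlated with log P.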

[2] = Lipophilicity (calculated by CLIP)
[3] = biological target: Cannabinoid receptor 1 (Homo sapiens) (UniProt P21554); test: Percent displacement of [3H]-SR-141716A, by compound at 10 uM, in transfected CHO cells expressing the human cannabinoid receptor 1.; assay type: cell-based
Chain of Cannabinoid receptor 1 (Homo sapiens) (P21554 whole entry): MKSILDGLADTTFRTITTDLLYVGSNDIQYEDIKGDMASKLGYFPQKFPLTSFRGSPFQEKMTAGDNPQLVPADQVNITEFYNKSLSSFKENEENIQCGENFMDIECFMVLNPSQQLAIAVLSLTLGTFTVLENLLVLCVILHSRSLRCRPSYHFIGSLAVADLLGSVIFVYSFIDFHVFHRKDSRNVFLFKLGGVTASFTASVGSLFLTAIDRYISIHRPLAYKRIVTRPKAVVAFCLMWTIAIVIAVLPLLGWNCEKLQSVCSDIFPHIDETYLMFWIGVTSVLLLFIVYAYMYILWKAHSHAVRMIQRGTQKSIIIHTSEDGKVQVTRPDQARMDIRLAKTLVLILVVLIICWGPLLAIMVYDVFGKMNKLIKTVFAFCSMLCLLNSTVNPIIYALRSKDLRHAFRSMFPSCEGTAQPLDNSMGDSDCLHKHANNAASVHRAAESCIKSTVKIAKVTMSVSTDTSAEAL
Procedure, shortened: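 Membranes (60 μg) from CHO cells expressing human CB1, cultured in Ham F12 with 10% FCS and G418. Test compound screened at 10 μM against 1 nM [3H]-SR-141716A, 1 h at 30 °C, in 50 mM Tris-HCl pH 7.4 with 3 mM MgCl2, 1 mM EDTA and 0.1% BSA. Nonspecific binding defined with 10 μM WIN-55,212-2 or CP-55,940. PEI-treated GF/C filtration, scintillation counting, triplicates, n = 3–5.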

Log Kw [1]	CLIP [2]	Displacement [3]	Structure (SMILES)
3.46	4.26		CCCCN1C(=O)NC(c2ccccc2)(c2ccccc2)C1=O
3.17	3.21	28.8%	CCCCCCN1C(=O)NC(Cc2c[nH]c3ccccc23)C1=O (stereo unspecified)
	2.31	64%	O=C1NC(Cc2c[nH]c3ccccc23)C(=O)N1CCc1ccccc1 (stereo unspecified)
	2.16		O=C1NC(c2ccccc2)(c2ccccc2)C(=O)N1CCN1CCOCC1
	2.73		COc1ccc(C2(c3ccc(OC)cc3)NC(=O)N(CCN3CCOCC3)C2=O)cc1
	7.04		CCCCCCCN1C(=O)NC(c2ccc(C)cc2)(c2ccc(C)cc2)C1=O
6.65	7.45		CCCCCCCN1C(=O)NC(c2ccc(Br)cc2)(c2ccc(Br)cc2)C1=O
4.11	3.83		O=C1NC(c2ccccc2)(c2ccccc2)C(=O)N1CCN1CCCCC1
4.32	5.37		CCCCCCN1C(=O)NC(c2ccccc2)(c2ccccc2)C1=O
	7.99		CCCCCCCCN1C(=O)NC(c2ccc(Br)cc2)(c2ccc(Br)cc2)C1=O
	2.81		O=C1NC(c2ccc(F)cc2)(c2ccc(F)cc2)C(=O)N1CCN1CCOCC1
	5.81		CCCCCCN1C(=O)NC(c2ccc(OC)cc2)(c2ccc(OC)cc2)C1=O
3.08	2.92	59.8%	O=C1NC(Cc2c[nH]c3ccccc23)C(=O)N1Cc1cccc2ccccc12 (stereo unspecified)
	3.49		Cc1ccc(C2(c3ccc(C)cc3)NC(=O)N(CCN3CCOCC3)C2=O)cc1
6.14	6.87		CCCCCCN1C(=O)NC(c2ccc(Br)cc2)(c2ccc(Br)cc2)C1=O
3	2.83		CN(C)CCN1C(=O)NC(c2ccccc2)(c2ccccc2)C1=O
	5.81		CCCCCCN1C(=O)NC(c2ccc(F)cc2)(c2ccc(F)cc2)C1=O
	2.8	44.3%	O=C1NC(Cc2c[nH]c3ccccc23)C(=O)N1CCCc1ccccc1 (stereo unspecified)
	3.76		O=C1NC(c2ccc(Br)cc2)(c2ccc(Br)cc2)C(=O)N1CCCO
	6.48		CCCCCCN1C(=O)NC(c2ccc(C)cc2)(c2ccc(C)cc2)C1=O
	4.8		CCCCCN1C(=O)NC(c2ccccc2)(c2ccccc2)C1=O
	6.42		CCCCCCCN1C(=O)NC(c2ccc(F)cc2)(c2ccc(F)cc2)C1=O
2.93	3.84		CCCN1C(=O)NC(c2ccccc2)(c2ccccc2)C1=O
	6.5		CCCCCCCCN1C(=O)NC(c2ccccc2)(c2ccccc2)C1=O
	6.94		CCCCCCCCN1C(=O)NC(c2ccc(F)cc2)(c2ccc(F)cc2)C1=O
	4.11		O=C1NC(c2ccccc2)(c2ccccc2)C(=O)N1Cc1ccccc1
2.35	2.21	< 5%	CCCCN1C(=O)NC(Cc2c[nH]c3ccccc23)C1=O (stereo unspecified)
	2.89	< 5%	CC(C)N1C(=O)NC(c2ccccc2)(c2ccccc2)C1=O

Structure (SMILES)	Log Kw [1]	CLIP [2]	Displacement [3]
O=C1NC(c2ccc(Br)cc2)(c2ccc(Br)cc2)C(=O)N1CCN1CCOCC1	4.5	3.86	
